From the M2OR odorant receptor database

Tests used:
Details in all cases: stereoisomer not certain
UniProt Q8VGL0 = target: T1, UniProt Q8VGL0
T1 sequence (whole entry): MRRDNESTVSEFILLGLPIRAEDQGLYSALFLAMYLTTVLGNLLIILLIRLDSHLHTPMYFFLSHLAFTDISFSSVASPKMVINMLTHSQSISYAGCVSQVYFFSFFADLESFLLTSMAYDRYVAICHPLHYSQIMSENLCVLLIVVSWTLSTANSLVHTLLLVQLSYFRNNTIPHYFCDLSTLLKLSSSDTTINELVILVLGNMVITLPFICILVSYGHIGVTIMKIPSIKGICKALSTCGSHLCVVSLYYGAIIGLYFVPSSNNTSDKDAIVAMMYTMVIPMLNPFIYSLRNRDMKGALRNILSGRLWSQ
Summary of the method: (§1)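 Transient luciferase assays in mammalian cell lines were common, though methods varied by source. The values come from published papers and their supplementary material, with extra details from the original authors when needed. Responsive refers to a measured signal the original authors judged statistically different from baseline, and non-responsive (inactive) to the remainder.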

UniProt Q8VGU3 = target: T2, UniProt Q8VGU3
T2 sequence (whole entry): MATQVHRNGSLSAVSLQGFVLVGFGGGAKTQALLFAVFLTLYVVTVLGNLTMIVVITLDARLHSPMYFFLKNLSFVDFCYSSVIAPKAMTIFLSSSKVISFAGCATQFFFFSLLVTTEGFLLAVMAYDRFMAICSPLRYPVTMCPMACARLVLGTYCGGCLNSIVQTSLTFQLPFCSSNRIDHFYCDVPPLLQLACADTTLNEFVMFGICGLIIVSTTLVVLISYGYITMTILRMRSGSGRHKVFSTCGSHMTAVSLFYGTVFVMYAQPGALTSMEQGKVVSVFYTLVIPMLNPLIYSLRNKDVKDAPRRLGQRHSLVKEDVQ
Summary of the method: as §1

UniProt Q8VGV7 = target: T3, UniProt Q8VGV7
T3 sequence (whole entry): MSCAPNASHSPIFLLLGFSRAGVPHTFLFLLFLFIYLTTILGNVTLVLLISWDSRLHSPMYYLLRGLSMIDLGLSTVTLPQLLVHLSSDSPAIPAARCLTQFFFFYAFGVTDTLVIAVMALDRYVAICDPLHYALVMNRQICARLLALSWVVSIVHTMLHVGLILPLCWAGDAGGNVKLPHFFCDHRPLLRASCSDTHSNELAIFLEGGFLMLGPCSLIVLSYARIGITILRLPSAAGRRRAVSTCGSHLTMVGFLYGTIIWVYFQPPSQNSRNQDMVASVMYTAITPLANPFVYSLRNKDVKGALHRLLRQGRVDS
Summary of the method: as §1

UniProt Q8VGX3 = target: T4, UniProt Q8VGX3
T4 sequence (whole entry): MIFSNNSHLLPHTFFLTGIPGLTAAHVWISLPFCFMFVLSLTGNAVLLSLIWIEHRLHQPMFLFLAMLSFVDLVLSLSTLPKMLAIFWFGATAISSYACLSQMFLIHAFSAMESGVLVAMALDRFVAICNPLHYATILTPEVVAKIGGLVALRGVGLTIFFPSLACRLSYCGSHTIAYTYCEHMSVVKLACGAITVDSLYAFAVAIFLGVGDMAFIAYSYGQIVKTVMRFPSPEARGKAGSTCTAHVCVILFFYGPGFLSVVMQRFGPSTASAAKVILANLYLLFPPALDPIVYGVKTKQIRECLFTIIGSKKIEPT
Summary of the method: as §1

UniProt Q8VGX5 = target: T5, UniProt Q8VGX5
T5 sequence (whole entry): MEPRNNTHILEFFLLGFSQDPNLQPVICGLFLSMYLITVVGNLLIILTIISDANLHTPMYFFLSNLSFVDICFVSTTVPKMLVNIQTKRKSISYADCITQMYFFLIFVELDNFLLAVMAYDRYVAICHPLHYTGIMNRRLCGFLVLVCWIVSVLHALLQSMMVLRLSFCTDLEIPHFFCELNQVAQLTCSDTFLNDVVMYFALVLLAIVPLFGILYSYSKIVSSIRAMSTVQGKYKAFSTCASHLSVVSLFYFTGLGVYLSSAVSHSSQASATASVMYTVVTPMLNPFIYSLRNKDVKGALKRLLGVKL
Summary of the method: as §1

UniProt Q8VGZ2 = target: T6, UniProt Q8VGZ2
T6 sequence (whole entry): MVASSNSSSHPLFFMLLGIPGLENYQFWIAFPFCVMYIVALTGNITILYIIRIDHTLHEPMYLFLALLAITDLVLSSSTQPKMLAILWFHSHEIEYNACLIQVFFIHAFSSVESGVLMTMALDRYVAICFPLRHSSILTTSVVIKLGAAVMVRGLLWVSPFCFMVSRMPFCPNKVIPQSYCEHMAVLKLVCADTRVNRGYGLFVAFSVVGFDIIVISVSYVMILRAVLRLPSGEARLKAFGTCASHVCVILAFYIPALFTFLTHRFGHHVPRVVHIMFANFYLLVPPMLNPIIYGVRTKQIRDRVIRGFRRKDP
Summary of the method: as §1

UniProt Q8VGZ7 = target: T7, UniProt Q8VGZ7
T7 sequence (whole entry): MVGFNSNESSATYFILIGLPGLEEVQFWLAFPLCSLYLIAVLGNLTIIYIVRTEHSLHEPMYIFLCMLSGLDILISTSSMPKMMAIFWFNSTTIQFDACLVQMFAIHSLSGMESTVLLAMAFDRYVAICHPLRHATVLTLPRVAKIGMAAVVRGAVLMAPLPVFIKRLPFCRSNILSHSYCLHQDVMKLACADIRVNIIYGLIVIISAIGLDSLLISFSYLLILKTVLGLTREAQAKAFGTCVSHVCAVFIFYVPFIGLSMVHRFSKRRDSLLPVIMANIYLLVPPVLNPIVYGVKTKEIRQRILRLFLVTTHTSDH
Summary of the method: as §1

UniProt Q8VH16 = target: T8, UniProt Q8VH16
T8 sequence (whole entry): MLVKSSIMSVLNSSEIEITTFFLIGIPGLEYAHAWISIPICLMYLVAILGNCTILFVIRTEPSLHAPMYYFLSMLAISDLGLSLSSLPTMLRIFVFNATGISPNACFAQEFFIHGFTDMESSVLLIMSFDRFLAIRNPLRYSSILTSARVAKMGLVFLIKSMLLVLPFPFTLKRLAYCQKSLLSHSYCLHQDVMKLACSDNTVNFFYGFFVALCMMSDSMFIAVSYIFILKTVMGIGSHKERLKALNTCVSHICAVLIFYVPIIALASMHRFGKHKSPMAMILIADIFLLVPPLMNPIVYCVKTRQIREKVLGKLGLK
Summary of the method: as §1

UniProt Q8VH20 = target: T9, UniProt Q8VH20
T9 sequence (whole entry): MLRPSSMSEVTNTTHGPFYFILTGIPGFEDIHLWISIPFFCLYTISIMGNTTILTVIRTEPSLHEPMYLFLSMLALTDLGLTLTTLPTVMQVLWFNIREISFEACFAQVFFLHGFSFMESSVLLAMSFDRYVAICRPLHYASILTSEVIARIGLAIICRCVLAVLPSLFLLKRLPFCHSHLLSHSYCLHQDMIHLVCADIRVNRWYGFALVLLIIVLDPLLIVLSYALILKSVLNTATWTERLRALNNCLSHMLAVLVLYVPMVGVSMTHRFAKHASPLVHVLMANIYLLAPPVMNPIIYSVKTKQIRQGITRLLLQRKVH
Summary of the method: as §1

Measured: odorant receptor agonist call;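 note: active if original authors judged signal statistically different from baseline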

O=Cc1ccccc1
inactive: all assays above
